The target in data set [1] is T1, T. brucei MetRS (Trypanosoma brucei brucei, UniProt Q38C91).
T1 sequence (Q38C91 1-773): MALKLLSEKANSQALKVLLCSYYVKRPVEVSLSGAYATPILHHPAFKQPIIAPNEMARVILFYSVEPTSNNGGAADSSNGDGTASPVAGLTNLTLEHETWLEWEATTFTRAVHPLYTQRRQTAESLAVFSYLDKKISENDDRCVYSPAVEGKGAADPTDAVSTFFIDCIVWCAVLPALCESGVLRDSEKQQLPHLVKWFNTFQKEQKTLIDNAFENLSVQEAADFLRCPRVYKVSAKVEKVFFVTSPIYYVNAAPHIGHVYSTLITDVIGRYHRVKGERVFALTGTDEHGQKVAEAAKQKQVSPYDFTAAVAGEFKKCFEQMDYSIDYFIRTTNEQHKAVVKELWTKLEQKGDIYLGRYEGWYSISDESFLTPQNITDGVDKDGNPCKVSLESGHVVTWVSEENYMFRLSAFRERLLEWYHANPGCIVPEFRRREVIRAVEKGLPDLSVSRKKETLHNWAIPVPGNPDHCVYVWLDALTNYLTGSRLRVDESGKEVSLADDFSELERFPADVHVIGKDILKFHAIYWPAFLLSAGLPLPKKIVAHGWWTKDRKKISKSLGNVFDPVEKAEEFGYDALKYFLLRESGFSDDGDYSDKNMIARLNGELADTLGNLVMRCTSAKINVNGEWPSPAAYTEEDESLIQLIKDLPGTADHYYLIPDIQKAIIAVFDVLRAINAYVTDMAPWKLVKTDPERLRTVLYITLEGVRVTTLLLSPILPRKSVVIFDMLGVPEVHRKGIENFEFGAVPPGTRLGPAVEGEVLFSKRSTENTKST
The experiment in a line: Orthogonal fluorescence polarization AMP production assay. It counts as biochemical. The gist of the method: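 Concentration-response was run in triplicate as a 10-point serial dilution from 120 µM. AMP was detected by FP with a Transcreener AMP²/GMP² reagent (Cy5, excitation 620 nm, emission 688 nm), with FP = (S − P)/(P + S). Percent inhibition was normalized per plate between DMSO-only wells and wells with 1.5 µM reference inhibitor.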
(In general: Fluorescence polarisation rises when a labelled molecule tumbles more slowly, as on binding a larger partner.)

The target in data set [2] is T2, human mitochondrial MetRS (Homo sapiens, UniProt Q96GW9).
T2 sequence (Q96GW9 30-593): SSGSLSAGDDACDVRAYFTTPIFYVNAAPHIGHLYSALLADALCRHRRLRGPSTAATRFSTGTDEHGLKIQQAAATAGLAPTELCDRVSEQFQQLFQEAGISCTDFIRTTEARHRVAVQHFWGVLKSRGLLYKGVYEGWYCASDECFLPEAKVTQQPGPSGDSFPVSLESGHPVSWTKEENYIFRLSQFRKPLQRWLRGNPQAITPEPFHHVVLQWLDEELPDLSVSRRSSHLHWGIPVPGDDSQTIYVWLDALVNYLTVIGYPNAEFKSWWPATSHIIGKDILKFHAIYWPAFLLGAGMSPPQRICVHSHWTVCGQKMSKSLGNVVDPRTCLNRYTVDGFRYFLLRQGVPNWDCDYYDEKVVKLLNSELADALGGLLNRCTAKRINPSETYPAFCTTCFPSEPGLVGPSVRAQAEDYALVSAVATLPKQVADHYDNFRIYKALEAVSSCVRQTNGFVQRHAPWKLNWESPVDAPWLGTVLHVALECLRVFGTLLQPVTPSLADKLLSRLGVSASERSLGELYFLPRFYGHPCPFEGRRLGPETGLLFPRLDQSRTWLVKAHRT
Description: Aminoacylation assay, selectivity counterscreen. The format is biochemical.

In data set [3] the test system is Jurkat cells. The experiment in a line: Jurkat cell cytotoxicity counterscreen. The format is cell-based. The procedure, abridged: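 Jurkat E6.1 suspension cells grown in RPMI-1640 with 10% dialyzed FBS, NEAA, pyruvate, HEPES, glutamine and antibiotic-antimycotic at 37 °C, 5% CO₂. CellTiter-Glo added, 10 min RT, then luminescence read. Tested in triplicate. Data normalized per plate: 8 µM doxorubicin as high control, DMSO as low control.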
In general terms: A counterscreen serves to expose hits that act by an unwanted route or on another target.

In data set [4] the target is T1, T. brucei MetRS. Description: Luminescence. The format is biochemical.
For data set [5], the target named is T1, T. brucei MetRS. The experiment in a line: Aminoacylation assay, incorporation of [3H]L-methionine into tRNA. It counts as biochemical.
For data set [6], the target named is T1, T. brucei MetRS. The settings on record: formerly shown; cited from earlier work.
For data set [7] the following is noted: cited from earlier work.
Setting [8] is: luminescence ATP depletion assay, 1536-well.
The mark [9] stands for this setting: fluorescence polarization assay.

As to `Cn1nc(C(F)(F)F)c(-c2cccc(C(F)(F)F)c2)c1NC(=O)Nc1ccc(F)cc1` [CID 2810697], in data set [1] (dose response curve), the “activity in fluorescence polarization assay” value is given as “inactivity”.

Usually % inhibition stands for the share of the control response that was lost under treatment. Low readings indicate little suppression, high ones strong suppression. In the case of `CN(Cc1cc(Cl)cc(Cl)c1)[C@H]1C[C@H]2c3[nH]c4ccccc4c3CCN2C(=O)[C@H]1CO` [CID 46902334], the “% inhibition” value in data set [2] (at 1, human mitochondrial MetRS) stood at 14.3%; in data set [2] (at 10, human mitochondrial MetRS), 80.3%.

For the compound `O=C(CCCSc1ccc(Cl)cc1)Nc1ccccc1O` [CID 16312830], the “activity in the Jurkat cytotoxicity assay” value in data set [3] (dose response, highest dilution 83.3 M) is “activity”.

Broadly, the IC50 is the concentration needed to halve the response being measured. Lower therefore signals higher potency. `COc1cccc(NC(=O)CSc2nnc3c(n2)[nH]c2ccc(C)cc23)c1` [CID 24793614] yielded an IC50 in data set [4] (setting [8]) of 44 nM.

Usually pIC50 stands for the IC50 on a negative log10 scale, so that one unit is a factor of ten. Read a high pIC50 as a low IC50. Regarding `O=C(Cn1cc(C(=O)C(=O)N2CCOCC2)c2ccccc21)Nc1cccc(C(F)(F)F)c1` [CID 2973195], the IC50 in data set [4] (setting [8]) was 171 nM; in data set [3] (Jurkat cytotoxicity assay), greater than 83000 nM; in data set [1] (setting [9]), 292 nM. In addition, the values for the pIC50 in data set [4] (setting [8]), in data set [3] (Jurkat cytotoxicity assay) and in data set [1] (setting [9]) were 6.77, less than 4.08 and 6.53, respectively.

As to `O=C(CN1CCSC1=NCc1ccccc1)c1ccc(Cl)c(Cl)c1` [CID 4656759], in data set [5], the “% inhibition” value is recorded as 28%.

What is called Hill slope is the slope factor of the fitted curve. On to `Oc1cc(NCCCNCc2cc(Cl)cc(Cl)c2)nc2ccccc12` [CID 18353708, 2-((3-((3,5-dichlorobenzyl)amino)propyl)amino)quinolin-4(1H)-one, reference compound], for which the IC50 is 24.2 ± 2.74 nM in data set [4] and 30.3 ± 4.81 nM in data set [1]. The Hill slope in data set [4] (luminescence ATP depletion assay, N=11) was determined as 4.41 ± 0.56; in data set [1] (fluorescence polarization assay, N=3), 4.34 ± 0.17. Also, the “inhibition of T. brucei MetRS” value in data set [6] is listed as “sub-micromolar inhibition”. The bioavailability entry in data set [7] is “poor bioavailability”.

These data come from paper PMC4378865 (Journal of biomolecular screening, 2014).
